Test results as given in ChEMBL document CHEMBL2413001, “Exploring pyrimidine-substituted curcumin analogues: design, synthesis and effects on EGFR signaling” (Bioorg Med Chem, 2013).
Active and inactive are the calls of the source. The rule behind the calls is not given here.

What was measured:
[1] = tested on: HT-29; assay: Cytotoxicity against human HT-29 cells assessed as growth inhibition after 48 hrs by resazurin assay; format: functional, cell-based; details: for IC50: HT-29, 48 h
Summary of the method: (§1)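 HCT116 or HT29 seeded at 2000 cells/well, grown 24 h, then given fresh complete McCoy's 5A (5% FBS, 0.1% DMSO final) containing serial compound concentrations for 48 h. Resazurin was added for 16 h and fluorescence read at ex 544/em 595 nm as a measure of living cells. IC50 was calculated by the Logit approach; values are mean ± SD.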

[2] = tested on: HCT-116; assay: Cytotoxicity against human HCT116 cells assessed as growth inhibition after 48 hrs by resazurin assay; format: functional, cell-based; details: for IC50: HCT-116, 48 h; summary of the method: as §1
[3] = tested on: HCT-116; assay: Induction of apoptosis in human HCT116 cells assessed as ratio of Bax to Bcl-2 expression at 5 uM after 72 hrs by Western blot analysis relative to control; format: functional
Summary of the method: (§2)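 HCT116 only, seeded at 8 × 10⁴ cells/ml in 15 cm dishes for 24 h, then treated for 72 h at 20 µM or at 5, 10 and 20 µM. Lysed in Triton lysis buffer (pH 7.5) with inhibitors, sonicated, and protein assayed by BCA. Western blots were developed by ECL. Band intensities were normalized to β-actin, as means of three independent experiments; the Bax/Bcl-2 ratio was expressed relative to untreated control.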

[4] = tested on: HCT-116; assay: Induction of apoptosis in human HCT116 cells assessed as ratio of Bax to Bcl-2 expression at 10 uM after 72 hrs by Western blot analysis relative to control; format: functional; summary of the method: as §2
[5] = tested on: HCT-116; assay: Induction of apoptosis in human HCT116 cells assessed as ratio of Bax to Bcl-2 expression at 20 uM after 72 hrs by Western blot analysis relative to control; format: functional; summary of the method: as §2
[6] = tested on: HCT-116; assay: Induction of apoptosis in human HCT116 cells assessed as increase in Bax expression after 72 hrs by Western blot analysis; format: functional, cell-based; summary of the method: as §2
[7] = tested on: HCT-116; assay: Induction of apoptosis in human HCT116 cells assessed as reduction in Bcl-2 expression after 72 hrs by Western blot analysis; format: functional, cell-based; summary of the method: as §2
[8] = tested on: HCT-116; assay: Induction of apoptosis in human HCT116 cells assessed as effect on HSP-90 expression after 72 hrs by Western blot analysis; format: functional, cell-based; summary of the method: as §2
[9] = tested on: HCT-116; assay: Induction of apoptosis in human HCT116 cells assessed as effect on HSP-70 expression after 72 hrs by Western blot analysis; format: functional, cell-based; summary of the method: as §2
[10] = tested on: HCT-116; assay: Induction of apoptosis in human HCT116 cells assessed as PARP cleavage after 72 hrs by Western blot analysis; format: functional, cell-based; summary of the method: as §2
[11] = tested on: HCT-116; assay: Induction of apoptosis in human HCT116 cells assessed as caspase-3 activation after 72 hrs by Western blot analysis; format: functional, cell-based; summary of the method: as §2
[12] = target: Epidermal growth factor receptor (Homo sapiens) (UniProt P00533); assay: Inhibition of EGFR signaling in human HCT116 cells assessed as effect on CDK4 expression at 5 to 20 uM after 24 hrs by Western blot analysis; format: cell-based; details: HCT-116
Chain of Epidermal growth factor receptor (Homo sapiens) (P00533 whole entry): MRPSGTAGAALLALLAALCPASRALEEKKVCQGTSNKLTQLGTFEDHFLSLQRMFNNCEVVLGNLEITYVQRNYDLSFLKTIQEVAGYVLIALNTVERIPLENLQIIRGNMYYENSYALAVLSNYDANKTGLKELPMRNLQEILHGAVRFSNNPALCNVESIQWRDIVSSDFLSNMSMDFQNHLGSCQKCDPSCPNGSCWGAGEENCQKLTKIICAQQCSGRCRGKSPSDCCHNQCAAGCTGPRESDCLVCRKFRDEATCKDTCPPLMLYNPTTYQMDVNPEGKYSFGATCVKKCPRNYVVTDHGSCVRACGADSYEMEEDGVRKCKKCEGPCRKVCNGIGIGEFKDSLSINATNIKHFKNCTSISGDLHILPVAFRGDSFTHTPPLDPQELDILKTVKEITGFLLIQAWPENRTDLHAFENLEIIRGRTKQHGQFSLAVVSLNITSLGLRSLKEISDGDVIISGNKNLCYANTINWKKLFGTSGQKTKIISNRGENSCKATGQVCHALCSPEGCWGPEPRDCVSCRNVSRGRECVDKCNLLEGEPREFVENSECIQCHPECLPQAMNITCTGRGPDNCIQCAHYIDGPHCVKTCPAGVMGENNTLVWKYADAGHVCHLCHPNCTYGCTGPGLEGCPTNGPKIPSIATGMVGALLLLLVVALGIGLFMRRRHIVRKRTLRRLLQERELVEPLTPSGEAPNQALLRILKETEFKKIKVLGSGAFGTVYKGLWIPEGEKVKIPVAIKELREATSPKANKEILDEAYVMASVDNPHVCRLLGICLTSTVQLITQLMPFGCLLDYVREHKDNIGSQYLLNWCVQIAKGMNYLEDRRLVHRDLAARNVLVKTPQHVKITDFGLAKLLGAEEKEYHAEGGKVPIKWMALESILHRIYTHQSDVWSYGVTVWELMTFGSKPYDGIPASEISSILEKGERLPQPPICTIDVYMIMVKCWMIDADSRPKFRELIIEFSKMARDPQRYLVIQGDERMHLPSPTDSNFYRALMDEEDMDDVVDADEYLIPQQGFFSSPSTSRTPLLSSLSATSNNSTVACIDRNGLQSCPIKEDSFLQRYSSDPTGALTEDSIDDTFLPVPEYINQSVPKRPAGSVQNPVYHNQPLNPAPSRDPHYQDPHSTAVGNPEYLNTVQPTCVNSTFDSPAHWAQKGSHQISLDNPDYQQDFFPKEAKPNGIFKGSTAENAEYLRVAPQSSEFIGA

[13] = target: Epidermal growth factor receptor (Homo sapiens) (UniProt P00533); assay: Inhibition of EGFR signaling in human HCT116 cells assessed as inhibition of Rb expression after 24 hrs by Western blot analysis; format: cell-based; details: HCT-116
[14] = target: Epidermal growth factor receptor (Homo sapiens) (UniProt P00533); assay: Inhibition of EGFR signaling in human HCT116 cells assessed as effect on CDK2 expression at 5 to 20 uM after 24 hrs by Western blot analysis; format: cell-based; details: HCT-116
[15] = target: Epidermal growth factor receptor (Homo sapiens) (UniProt P00533); assay: Inhibition of EGFR signaling in human HCT116 cells assessed as inhibition of cyclin E1 expression after 24 hrs by Western blot analysis; format: cell-based; details: HCT-116
[16] = target: Epidermal growth factor receptor (Homo sapiens) (UniProt P00533); assay: Inhibition of EGFR signaling in human HCT116 cells assessed as inhibition of cyclin D1 expression after 24 hrs by Western blot analysis; format: cell-based; details: HCT-116
[17] = target: Epidermal growth factor receptor (Homo sapiens) (UniProt P00533); assay: Inhibition of EGFR signaling in human HCT116 cells assessed as induction of p21 WAF-1/CIP-1 expression at 5 uM after 24 hrs by Western blot analysis relative to control; format: cell-based; details: HCT-116
[18] = target: Epidermal growth factor receptor (Homo sapiens) (UniProt P00533); assay: Inhibition of EGFR signaling in human HCT116 cells assessed as induction of p21 WAF-1/CIP-1 expression at 10 uM after 24 hrs by Western blot analysis relative to control; format: cell-based; details: HCT-116
[19] = target: Epidermal growth factor receptor (Homo sapiens) (UniProt P00533); assay: Inhibition of EGFR signaling in human HCT116 cells assessed as induction of p21 WAF-1/CIP-1 expression at 20 uM after 24 hrs by Western blot analysis relative to control; format: cell-based; details: HCT-116
[20] = tested on: HCT-116; assay: Cell cycle arrest in human HCT116 cells assessed as accumulation at G0/G1 phase at 5 uM after 24 hrs by flow cytometry relative to control; format: functional, cell-based
Summary of the method: (§3)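 HCT116 or HT29 cells seeded at 4 × 10⁴ cells/ml in 6-well plates and left 24 h to attach, then exposed for 24 h in complete McCoy's 5A (5% FBS) with 0.1% DMSO final, at 5, 10 or 20 µM. Floating and trypsinized cells were pooled, PBS-washed, fixed overnight in 70% ethanol at 4 °C and stained with PI/RNase for 15 min at room temperature. Flow DNA content gave G0/G1, S and G2/M fractions as fold of control, from three independent assays.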

[21] = tested on: HT-29; assay: Cell cycle arrest in human HT-29 cells assessed as accumulation at G0/G1 phase at 5 uM after 24 hrs by flow cytometry relative to control; format: functional, cell-based; summary of the method: as §3
[22] = tested on: HT-29; assay: Cell cycle arrest in human HT-29 cells assessed as increase in G2/M population at 10 uM after 24 hrs by flow cytometry relative to control; format: functional; summary of the method: as §3
[23] = tested on: HT-29; assay: Cell cycle arrest in human HT-29 cells assessed as increase in G2/M population at 5 uM after 24 hrs by flow cytometry relative to control; format: functional; summary of the method: as §3
[24] = tested on: HT-29; assay: Cell cycle arrest in human HT-29 cells assessed as increase in G2/M population at 20 uM after 24 hrs by flow cytometry relative to control; format: functional; summary of the method: as §3
[25] = tested on: HCT-116; assay: Cell cycle arrest in human HCT116 cells assessed as increase in G2/M population at 10 uM after 24 hrs by flow cytometry relative to control; format: functional; summary of the method: as §3
[26] = tested on: HCT-116; assay: Cell cycle arrest in human HCT116 cells assessed as increase in G2/M population at 5 uM after 24 hrs by flow cytometry relative to control; format: functional; summary of the method: as §3
[27] = tested on: HCT-116; assay: Cell cycle arrest in human HCT116 cells assessed as increase in G2/M population at 20 uM after 24 hrs by flow cytometry relative to control; format: functional; summary of the method: as §3
[28] = tested on: HCT-116; assay: Inhibition of EGFR protein expression in human HCT116 cells after 72 hrs by Western blot analysis; format: functional, cell-based
Summary of the method: (§4)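 HCT116 or HT29 seeded at 8 × 10⁴ cells/ml in 15 cm dishes for 24 h, then treated for 72 h at 20 µM or at 5, 10 and 20 µM. Whole-cell lysates were made in Tris-HCl/NaCl/Triton buffer with phosphatase and protease inhibitors (pH 7.5), sonicated and cleared at 10,000g; protein was measured by BCA. Blots were blocked in 5% milk/TBST and developed by ECL. P-EGFR(Tyr1068) and total EGFR bands were normalized to β-tubulin, as means of three experiments.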

[29] = tested on: HT-29; assay: Inhibition of EGFR protein expression in human HT-29 cells after 72 hrs by Western blot analysis; format: functional, cell-based; summary of the method: as §4
[30] = target: Epidermal growth factor receptor (Homo sapiens) (UniProt P00533); assay: Inhibition of EGFR phosphorylation at Tyr1068 residue in human HCT116 cells after 72 hrs by Western blot analysis; format: cell-based; details: HCT-116; summary of the method: as §4
[31] = target: Epidermal growth factor receptor (Homo sapiens) (UniProt P00533); assay: Inhibition of EGFR phosphorylation at Tyr1068 residue in human HT-29 cells after 72 hrs by Western blot analysis; format: cell-based; summary of the method: as §4

COc1cc(/C=C/c2cc(/C=C/c3cc(OC)c(OC)c(OC)c3)nc(NCCCO)n2)cc(OC)c1OC
growth inhibition (GI) [1]: Dose-dependent effect
IC50 [1]: 12.4 µM
growth inhibition (GI) [2]: Dose-dependent effect
IC50 [2]: 7.4 µM

CCCNc1nc(/C=C/c2ccc(OC)c(OC)c2)cc(/C=C/c2ccc(OC)c(OC)c2)n1
growth inhibition (GI) [1]: Dose-dependent effect
IC50 [1]: > 100 µM
growth inhibition (GI) [2]: Dose-dependent effect
IC50 [2]: 28 µM

COc1ccc(/C=C/c2cc(/C=C/c3ccc(OC)c(OC)c3)nc(NCCO)n2)cc1OC
Ratio [3]: 2.1
Ratio [4]: 17
Ratio [5]: 19
Activity [6]: Dose-dependent effect
Activity [7]: Dose-dependent effect
Activity [8]: Dose-dependent effect
Activity [9]: Dose-dependent effect
Activity [10]: Dose-dependent effect
Activity [11]: Dose-dependent effect
inhibition [12]: inactive
inhibition [13]: Dose-dependent effect
inhibition [14]: inactive
inhibition [15]: Dose-dependent effect
inhibition [16]: Dose-dependent effect
fold change (FC) [17]: 21.4
fold change (FC) [18]: 28.6
fold change (FC) [19]: 25.7
Activity [20]: Active
Activity [21]: Active
fold change (FC) [22]: 1.94
fold change (FC) [23]: 1.86
fold change (FC) [24]: 2.4
fold change (FC) [25]: 1.78
fold change (FC) [26]: 1.54
fold change (FC) [27]: 2.05
inhibition [28]: Dose-dependent effect
inhibition [29]: Dose-dependent effect
inhibition [30]: Dose-dependent effect
inhibition [31]: Dose-dependent effect
growth inhibition (GI) [1]: Dose-dependent effect
IC50 [1]: 7.1 µM
growth inhibition (GI) [2]: Dose-dependent effect
IC50 [2]: 6.2 µM
